Data taken from paper PMC12238405 (Communications Biology, 2025).
Entries after “also recorded” stand apart in the source; their conditions may differ. Read-outs that look alike come from different tables or passages of the source.

Tests used:
[1] = tested on: L. donovani MHOM/IN/80/DD8 intracellular amastigotes; test: L. donovani MHOM/IN/80/DD8 intracellular amastigote assay; type: cell-based, Leishmania donovani; details: for IC50: Leishmania donovani, THP-1, 96 h, read-out: IC50 (µM) [mean ± SD]
Procedure, shortened: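 THP-1 cells: 12,500/well, 25 ng/mL PMA, 24 h at 37 °C. PMA washed off; cells rested 48 h. Infected with metacyclic promastigotes from 7-day culture (host:parasite 1:2.5) for 24 h, then free parasites washed off. Test compound 80–0.004 μM (0.4% DMSO), 96 h. PFA fixation, SYBR green/CellMask stain. Infected cells normalized to 1 μM amphotericin B and 0.4% DMSO. Sigmoidal IC50, two independent experiments.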

[2] = tested on: L. donovani DD8 promastigotes; test: Selection of resistant parasites under increasing drug pressure; type: cell-based, Leishmania donovani
Procedure, shortened: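 DD8 promastigotes were cultured under gradually increasing concentrations of each drug, starting at a sublethal level, to select resistant strains. Resistance was confirmed with the promastigote viability assay.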

[3] = tested on: amphotericin B resistant L. donovani DD8 promastigotes; test: Activity on amphotericin B resistant parasites, promastigote assay; type: cell-based, Leishmania donovani
Procedure, shortened: (§1)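 Resistant DD8 promastigote lines were raised by culture under gradually increasing drug concentrations, starting sublethal. Resistant clones were then tested alongside the wild-type strain in the resazurin promastigote viability assay.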

[4] = tested on: miltefosine resistant L. donovani DD8 promastigotes; test: Activity on miltefosine resistant parasites, promastigote assay; type: cell-based, Leishmania donovani
Procedure, shortened: as §1

[5] = tested on: amphotericin B resistant L. donovani DD8 intracellular amastigotes; test: Activity on amphotericin B resistant parasites, intracellular amastigote assay; type: cell-based, Leishmania donovani
Procedure, shortened: (§2)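 Drug-selected resistant DD8 promastigotes were used to infect PMA-differentiated THP-1 cells. Test compound activity was assessed in the intracellular amastigote assay and compared with the wild-type strain.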

[6] = tested on: L. infantum chagasi (MHOM/BR/1972/BH46); test: Histopathological analysis of hamster liver and spleen; type: in vivo, golden hamsters (Mesocricetus auratus); details: infected hamsters, 10 mg/kg/day oral
[7] = tested on: THP-1 cells; test: Macrophage; type: cell-based, human; details: vs L. donovani DD8 intracellular amastigotes
[8] = tested on: L. infantum chagasi (MHOM/BR/1972/BH46); test: In vivo L. infantum chagasi chronic hamster model, parasite load by qPCR; parameters: species or system golden hamsters (Mesocricetus auratus); details: for average number of amastigotes in the liver / average number of amastigotes in the spleen: group average
[9] = Distribution coefficient estimation using chromatography; type: physicochemical; details: pH 7.4
Procedure, shortened: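 LogD estimated at pH 7.4 by gradient HPLC, correlating retention against standards of known partition coefficient.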

[10] = tested on: L. donovani DD8 promastigotes; test: Determination of the cidal action of compounds; type: cell-based, Leishmania donovani; details: after 24 h incubation
Procedure, shortened: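 DD8 promastigotes from two cultures in separate M199 media (N = 2) seeded at 5 × 10^5 parasites/mL. Test compound added; cell numbers counted at each time point. Absence of cells at a concentration was scored as cidal.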

[11] = tested on: L. donovani MHOM/SD/62/1S-CL2D, LdBOB intracellular amastigotes; test: L. donovani MHOM/SD/62/1S-CL2D, LdBOB intracellular amastigote assay; type: cell-based, Leishmania donovani; details: for IC50: Leishmania donovani, 72 h, read-out: IC50 (µM) [mean ± SD]; for fold difference in activity between L. donovani DD8 and LdBOB: intracellular amastigote 72 h assay; for Selectivity THP-1 cells: vs L. donovani LdBOB intracellular amastigotes, 72 h incubation
[12] = tested on: miltefosine resistant L. donovani DD8 intracellular amastigotes; test: Activity on miltefosine resistant parasites, intracellular amastigote assay; type: cell-based, Leishmania donovani
Procedure, shortened: as §2

[13] = tested on: cytokines IL-10, IL-4, TGFβ, IFN-γ, IL-17 and TNFα; test: Relative expression of cytokines by qPCR in hamster spleen and liver; type: in vivo, golden hamsters (Mesocricetus auratus); details: for TGF-β expression: compared to untreated (UTG)
Procedure, shortened: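 Hamsters in chronic infection (~60 days) treated 10 consecutive days: vehicle (0.5% carboxymethyl cellulose, oral), GLU 50 mg/kg/day ip, or test compound. Spleen/liver RNA reverse-transcribed; TaqMan qPCR normalized to hamster microglobulin at equal cDNA input; water as negative control. Cycling: 50 °C 2 min, 95 °C 10 min, 40 × (95 °C 15 s, 60 °C 1 min).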

[14] = tested on: L. donovani DD8 promastigotes; test: Time to kill assay; type: cell-based; details: Leishmania donovani, read-out: IC50, time to kill, promastigotes
Procedure, shortened: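 Time-kill: DD8 promastigotes exposed to test compound for 24, 48, 72 or 96 h in the promastigote viability assay. 14-point concentration series from 40 µM top; IC50 calculated at each exposure time.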

[15] = tested on: HEK-293 cells; test: HEK-293 resazurin viability assay; type: cell-based, human; details: vs L. donovani DD8 intracellular amastigotes, 96 h incubation
[16] = tested on: Leishmania donovani promastigotes; details: cited from earlier work
[17] = tested on: L. tropica, L. aethiopica, L. mexicana, L. panamensis and L. donovani; details: read-out: EC50 values obtained for miltefosine; varied between species; cited from earlier work
[18] = tested on: L. donovani DD8 intracellular amastigotes; test: Time to kill assay; type: cell-based; details: Leishmania donovani, 24 h, read-out: IC50, time to kill, intracellular amastigotes
Procedure, shortened: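 Intracellular L. donovani amastigotes were exposed to test compound for 24, 48 or 72 h, with amphotericin B and miltefosine as reference drugs. A 14-point concentration–response series started at 40 µM, and an IC50 was derived for each exposure time. Other conditions followed the paper's intracellular amastigote assay.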

[19] = tested on: L. donovani; details: read-out: mean IC50; L. donovani DD8; cited from earlier work
[20] = L. donovani DD8 intracellular amastigote assay (96 h)
[21] = BZ1, BZ1-I 10 mg/kg/day oral, GLU 50 mg/kg/day i.p.
[22] = BZ1, BZ1-I 10 mg/kg/day oral, GLU 50 mg/kg/day i.p., 10 days

| Compound | IC50 [1] | concentration withstood by resistant clones ([2]; after 428 days) | activity against amphotericin B resistant strain compared to wild-type [3] | activity against miltefosine resistant strain compared to wild-type [4] | activity against amphotericin B resistant strain compared to wild-type [5] | histopathological findings, liver [6] | histopathological findings, spleen [6] | Selectivity THP-1 cells ([7]; 72 h incubation) | Selectivity THP-1 cells ([7]; 96 h incubation) | parasite burden reduction in spleen [8, 21] | average number of amastigotes in the liver [8, 22] | average number of amastigotes in the spleen [8, 22] | concentration at which no viable promastigotes were observed [10] | IC50 [11] | fold difference in activity between L. donovani DD8 and LdBOB [11] | Selectivity THP-1 cells [11] | activity against miltefosine resistant strain compared to wild-type [12] | TGF-β expression [13] | IC50 ([14]; 24 h) | Selectivity HEK-293 cells [15] | further results |
| --- | --- | --- | --- | --- | --- | --- | --- | --- | --- | --- | --- | --- | --- | --- | --- | --- | --- | --- | --- | --- | --- |
| CCOc1ccc(Nc2c3c(nc4ccccc24)CCC3)cc1 [BZ1, N-(4-Ethoxyphenyl)-2,3-dihydro-1H-cyclopenta[b]quinolin-9-amine] | 0.59 ± 0.13 µM | 11 µM | no significant difference | no significant difference | no significant difference | inflammatory nodules in the hepatic parenchyma, lymph histiocytic inflammatory infiltrate in the portal space forming nodules | increase of macrophages in the red pulp forming nodular aggregates and granulomas | >25.64 | >33.89 | 98.56% | 3020 g⁻¹ | 25400 g⁻¹ | 6.66 µM | 4.4 ± 0.12 µM | 5 fold | >11.76 | no significant difference | significantly downregulated; also recorded: decreased expression of TGF-β | 4.31 ± 0.22 µM | > 33 | fold greater activity than miltefosine [1, 20]: 5 fold; fold lower in vitro activity than amphotericin B [1, 20]: ~ 3 fold; in vivo toxicity in the hamster VL model ([8]; 10 mg/kg/day oral, 10 days): does not exhibit in vivo toxicity; chromatographic logD [9]: 5; TNF-α expression ([13]; compared to GLU and untreated, liver and spleen samples): significant downregulation; IL-4 expression ([13]; compared to untreated, spleen and liver samples): significantly downregulated; IL-17 expression ([13]; liver samples, compared to GLU): significant downregulation; IC50 ([14]; 48 h): 2.37 ± 0.74 µM |
| C[C@@H]1[C@H](O)[C@@H](C)/C=C/C=C/C=C/C=C/C=C/C=C/C=C/[C@H](O[C@@H]2O[C@H](C)[C@@H](O)[C@H](N)[C@@H]2O)C[C@@H]2O[C@](O)(C[C@@H](O)C[C@@H](O)[C@H](O)CC[C@@H](O)C[C@@H](O)CC(=O)O[C@H]1C)C[C@H](O)[C@H]2C(=O)O [Amphotericin B, reference compound] | 0.2 ± 0.02 µM | 0.42 µM |  |  |  |  |  |  | 10.24 |  |  |  | 0.33 µM |  |  |  |  |  |  |  | resistance generated [16]: 20 fold |
| CCCCCCCCCCCCCCCCOP(=O)([O-])OCC[N+](C)(C)C [Miltefosine, miltefosine, reference compound] | 2.54 ± 0.57 µM | 40 µM |  |  |  |  |  |  | >7.87 |  |  |  | 6.66 µM |  |  |  |  |  |  | 15.66 | Selectivity THP-1 cells ([7]; 96 h incubation, listed as miltefosine): 7.87; EC50 [17]: 2.63 to 10.6 µM |
| Meglumine Antimoniate [reference compound] |  |  |  |  |  |  |  |  |  | 99.21% | 2530 g⁻¹ | 12200 g⁻¹ |  |  |  |  |  |  |  |  | parasite burden reduction in liver [8, 21]: 98.79%; INF-γ expression ([13]; spleen samples): significant difference; also recorded: increased INF-γ (Th1) expression |
| c1ccc(Oc2ccc(Nc3c4c(nc5ccccc35)CCC4)cc2)cc1 [BZ1-I, N-(4-phenoxyphenyl)-1H,2H,3H-cyclopenta[b]quinolin-9-amine] | 0.4 ± 0.38 µM |  | no significant difference | no significant difference | no significant difference | mild inflammatory infiltrate in the portal space and nodules in the parenchyma with the presence of giant cells | evident increase in macrophages in the red pulp with the formation of nodules | >44.44 | >49.12 | 99.95% | 120 g⁻¹ | 162 g⁻¹ | 1.66 µM | 4.26 ± 0.24 µM | 10 fold | >11.49 | no significant difference | decreased expression of TGF-β | 3.08 ± 1.11 µM | >24.11 | concentration withstood by resistant clones ([2]; after 210 days): 5.5 µM; IC50 [18]: 4.84 ± 0.83 µM; fold greater activity compared to the GLU treatment group ([8]; 10 mg/kg/day oral vs GLU 50 mg/kg/day i.p.): ~ 21 fold; IC50 ([14]; 48 h): 0.69 ± 0.35 µM |
| NC[C@@H]1O[C@H](O[C@H]2[C@@H](O)[C@H](O[C@@H]3[C@@H](O)[C@H](N)C[C@H](N)[C@H]3O[C@H]3O[C@H](CO)[C@@H](O)[C@H](O)[C@H]3N)O[C@@H]2CO)[C@H](N)[C@@H](O)[C@@H]1O [Paromomycin] |  |  |  |  |  |  |  |  |  |  |  |  |  |  |  |  |  |  |  |  | IC50 [19]: 158 to 166 µM |
